Laboratory results reported in ChEMBL document CHEMBL1145015, “Structure-activity relationships of 1,2,4-benzotriazine 1,4-dioxides as hypoxia-selective analogues of tirapazamine” (J Med Chem, 2003).

Experiments:
HT-29 [1] = assay: Interexperimental ratio of hypoxic TPZ C10 to hypoxic BTO C10 using human adenocarcinoma HT-29 cell line; format: functional
[2] = Concentration required to reduce plating efficiency to 10 percent of controls, under aerobic conditions in mouse SCCVII tumor cells.; format: functional, SCC-7
Summary of the method: (§1)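 SCCVII cells plated in glass dishes (2×10^5 to 1×10^6 per dish) 1–2 days ahead. Drug freshly dissolved, given in complete medium for 1 h at 37 °C with shaking. Hypoxia (<200 ppm O2) by repeated evacuation/flushing with 95% N2 + 5% CO2; aerobic controls flushed with 95% air + 5% CO2. Cells washed, trypsinized, replated. Crystal violet stain after 10–14 days, >50-cell colonies scored. C10 is the concentration giving 10% of control plating efficiency.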

HT-29 [3] = assay: Inhibitory concentration against human adenocarcinoma HT-29 cell line under aerobic condition; format: functional, cell-based
Summary of the method: (§2)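 SRB proliferation assay in 96-well plates. SCCVII (200 cells) or HT-29 (1000 cells) seeded in αMEM + 10% FCS with glucose (17 mM final) and 100 μM 2'-deoxycytidine, then attached for 3 h. Cells exposed for 4 h at 37 °C to 2-fold serial dilutions in triplicate, either oxic (20% O2, 5% CO2) or in an anaerobic chamber (<0.001% O2). After washing, cells grew for 5 (oxic) or 6 (anoxic) days before SRB staining. IC50 values are the mean of three independent experiments.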

SCC-7 [4] = assay: Interexperimental ratio of hypoxic TPZ C10 to hypoxic BTO C10 using murine SCCVII cell line; format: functional, Mus musculus
SCC-7 [5] = assay: Inhibitory concentration against murine SCCVII cell line under hypoxic condition; format: functional, cell-based; details: Mus musculus; summary of the method: as §2
[6] = Interexperimental difference between the hypoxic and aerobic cytotoxicity using murine SCCVII cell line; format: functional, SCC-7
SCC-7 [7] = assay: Inhibitory concentration against murine SCCVII cell line under aerobic condition; format: functional, cell-based; details: Mus musculus; summary of the method: as §2
[8] = Intraexperimental difference between the hypoxic and aerobic cytotoxicity in mouse SCCVII tumor cells; format: functional, SCC-7
Summary of the method: (§3)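 Clonogenic SCCVII survival after 1 h drug exposure at 37 °C, either hypoxic (<200 ppm O2, 95% N2/5% CO2) or aerobic (95% air/5% CO2). Colonies of >50 cells counted after 10–14 days. HCR = aerobic C10 / hypoxic C10, with both values from the same experiment.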

[9] = Concentration required to reduce plating efficiency to 10 percent of controls, under hypoxic conditions in mouse SCCVII tumor cells.; format: functional, SCC-7; summary of the method: as §1
[10] = Intraexperimental ratio of hypoxic TPZ C10 to hypoxic BTO C10 in mouse SCCVII tumor cells.; format: functional, SCC-7
Summary of the method: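 Computed within each experiment from the clonogenic SCCVII assay (1 h drug exposure, hypoxia <200 ppm O2 by gas evacuation/flushing, colony counting after 10–14 days). RHT = C10 of TPZ under hypoxia divided by C10 of the analogue under hypoxia.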

[11] = Partition coefficient (logP); format: physicochemical; details: octanol/water
Summary of the method: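 Octanol/water partition at pH 7.4, measured by low-volume shake flask. Drug in both the octanol and buffer phases quantified by HPLC.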

[12] = Intraexperimental difference between the hypoxic and aerobic cytotoxicity; format: functional; summary of the method: as §3
[13] = Interexperimental difference between the hypoxic and aerobic cytotoxicity using human adenocarcinoma HT-29 cell line; format: functional
HT-29 [14] = assay: Inhibitory concentration against human adenocarcinoma HT-29 cell line under hypoxic condition; format: functional, cell-based; summary of the method: as §2

Row | SMILES | RHT (HT-29 [1]) | C10 [2] | IC50 (HT-29 [3]) | RHT (SCC-7 [4]) | IC50 (SCC-7 [5]) | HCR [6] | IC50 (SCC-7 [7]) | HCR [8] | C10 [9] | RHT [10] | logP [11] | HCR [12] | HCR [13] | IC50 (HT-29 [14])
1 | Cc1ccc2c(c1)[n+]([O-])c(N)n[n+]2[O-] | 0.4 | 2901 µM | 469 µM | 0.4 | 5.6 µM | 42.6 | 217 µM | 166.7 | 17.4 µM | 0.58 | 0.21 |  |  | 
2 | CCCCS(=O)(=O)c1cccc2c1[n+]([O-])nc(N)[n+]2[O-] |  | 175 µM |  |  |  |  |  |  | 8.31 µM | 1.2 |  | 21.1 |  | 
3 | Nc1n[n+]([O-])c2ccc(C(F)(F)F)cc2[n+]1[O-] |  | 110 µM |  |  |  |  |  |  | 8.23 µM | 1.2 |  | 13.3 |  | 
4 | CN(C)c1cccc2c1[n+]([O-])c(N)n[n+]2[O-] | 0.2 | 30.5 µM | 4.2 µM | 0.2 | 12.2 µM | 0.18 | 2.1 µM | 1.2 | 25.8 µM | 0.39 |  |  | 0.18 | 23.3 µM
5 | CCN(CC)c1cccc2c1[n+]([O-])c(N)n[n+]2[O-] |  | 58.7 µM |  |  |  |  |  |  | 67.7 µM | 0.15 |  | 0.87 |  | 
6 | COc1ccc2c(c1)[n+]([O-])c(N)n[n+]2[O-] |  |  |  |  |  |  |  |  | 127 µM | 0.08 |  |  |  | 
7 | Nc1n[n+]([O-])c2c(C(F)(F)F)cccc2[n+]1[O-] |  | 626 µM |  |  |  |  |  |  | 5.56 µM | 1.8 | 0.53 | 112.5 |  | 
8 | COc1cccc2c1[n+]([O-])c(N)n[n+]2[O-] |  | 47.9 µM |  |  |  |  |  |  | 58 µM | 0.18 |  | 0.83 |  | 
9 | Cc1ccc2c(c1)[n+]([O-])nc(N)[n+]2[O-] |  | 2031 µM |  |  |  |  |  |  | 16.2 µM | 0.63 | 0.13 | 125 |  | 
10 | Nc1n[n+]([O-])c2cccc(F)c2[n+]1[O-] |  | <76.1 µM |  |  |  |  |  |  | 10.2 µM | 1 |  | <7.5 |  | 
11 | CS(=O)(=O)c1ccc2c(c1)[n+]([O-])nc(N)[n+]2[O-] |  | 251 µM |  |  |  |  |  |  | 31.7 µM | 0.32 | -1.15 | 7.9 |  | 
12 | Nc1n[n+]([O-])c2ccc(Cl)cc2[n+]1[O-] | 4.1 | 140 µM | 41.2 µM | 2.4 | 0.98 µM | 22.5 | 21.1 µM | 21.6 | 6.47 µM | 1.6 |  |  | 33 | 1.3 µM
13 | Nc1n[n+]([O-])c2cc(F)ccc2[n+]1[O-] | 2.8 | 381 µM | 47.8 µM | 2.2 | 1.1 µM | 19.3 | 17.6 µM | 70.3 | 5.41 µM | 1.9 |  |  | 21.7 | 1.87 µM
14 | CN(C)c1ccc2c(c1)[n+]([O-])c(N)n[n+]2[O-] |  | 440 µM |  |  |  |  |  |  | >440 µM | <0.023 |  | <1 |  | 
15 | COc1ccc2c(c1)[n+]([O-])nc(N)[n+]2[O-] |  | 1934 µM |  |  |  |  |  |  | 19.3 µM | 0.53 |  | 100 |  | 
16 | Nc1n[n+]([O-])c2cc(Cl)ccc2[n+]1[O-] | 7.2 | 271 µM | 19.8 µM | 3.9 | 0.61 µM | 20.4 | 12.2 µM | 28.6 | 9.48 µM | 1.1 | 0.46 |  |  | 0.73 µM
17 | CS(=O)(=O)c1ccc2c(c1)[n+]([O-])c(N)n[n+]2[O-] |  | <274 µM |  |  |  |  |  |  | 26.1 µM | 0.39 |  | <10.5 |  | 
18 | CCN(CC)c1ccc2c(c1)[n+]([O-])nc(N)[n+]2[O-] |  | > 725 µM |  |  |  |  |  |  | >72.5 µM | <0.14 |  |  |  | 
19 | Nc1n[n+]([O-])c2cccc(Cl)c2[n+]1[O-] |  | 10.2 µM |  |  |  |  |  |  | 7.46 µM | 1.4 | 0.07 | 1.4 |  | 
20 | CN(C)c1ccc2c(c1)[n+]([O-])nc(N)[n+]2[O-] |  | 3159 µM |  |  |  |  |  |  | 237 µM | 0.043 |  | 13.3 |  | 
21 | Cc1cccc2c1[n+]([O-])nc(N)[n+]2[O-] |  | 2538 µM |  |  |  |  |  |  | 24.7 µM | 0.41 | 0.24 | 102.9 |  | 
22 | CN(C)c1cccc2c1[n+]([O-])nc(N)[n+]2[O-] |  | 2769 µM |  |  |  |  |  |  | 157 µM | 0.065 |  | 17.6 |  | 
23 | Cc1cccc2c1[n+]([O-])c(N)n[n+]2[O-] |  | < 381 µM |  |  |  |  |  |  | 38.1 µM | 0.27 |  | <10 |  | 
24 | CCN(CC)c1ccc2c(c1)[n+]([O-])c(N)n[n+]2[O-] |  | >1269 µM |  |  |  |  |  |  | >50.8 µM | <0.2 |  |  |  | 
25 | CCN(CC)c1cccc2c1[n+]([O-])nc(N)[n+]2[O-] |  | 1904 µM |  |  |  |  |  |  | 114 µM | 0.089 | 0.82 | 16.7 |  | 
26 | Nc1n[n+]([O-])c2ccc(F)cc2[n+]1[O-] |  | 114 µM |  |  |  |  |  |  | 10.2 µM | 1 |  | 11.2 |  | 
27 | Nc1n[n+]([O-])c2c(Cl)cccc2[n+]1[O-] | 9.6 | 102 µM | 7.7 µM | 5.2 | 0.45 µM | 15.9 | 8.2 µM | 39.4 | 2.58 µM | 3.9 | 0.17 |  |  | 0.55 µM
28 | CCCCS(=O)(=O)c1ccc2c(c1)[n+]([O-])c(N)n[n+]2[O-] |  | <102 µM |  |  |  |  |  |  | 16.2 µM | 0.63 |  | <6.3 |  | 
29 | CCCCS(=O)(=O)c1ccc2c(c1)[n+]([O-])nc(N)[n+]2[O-] |  | >89.6 µM |  |  |  |  |  |  | 7.76 µM | 1.3 |  | >11.5 |  | 
